Consider 3 molecules from ChEMBL document CHEMBL3124905, “Isothiocoumarin-3-carboxylic acid derivatives: synthesis, anticancer and antitrypanosomal activity evaluation” (Eur J Med Chem, 2014).

The nature of data set [1]: Growth inhibition of human RXF393 cells after 48 hrs by SRB assay. Format: functional. The settings on record: RXF 393, 48 h. The method in brief:
(§1)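 NCI five-dose assay against the ~60-cell-line panel (nine cancer types). Tenfold dilutions from 10−4 to 10−8 M were used with continuous 48-h exposure and SRB absorbance readout. Percent growth was computed from time-zero, control and treated absorbances. GI50 is the concentration giving 50% lower net protein increase than controls. Values not reached are reported as beyond the tested range.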

The nature of data set [2]: Growth inhibition of human HOP92 cells after 48 hrs by SRB assay. In kind it is functional. Particulars: HOP-92, 48 h; for TGI: read-out: pTGI (converted). The method in brief: as §1
Data set [3] is described as follows: Growth inhibition of human SNB cells after 48 hrs by SRB assay. In kind it is functional. Summed up: as §1
Data set [4] concerns CCRF-CEM. As to the kind of experiment: Growth inhibition of human CCRF-CEM cells at 10 uM after 48 hrs by SRB assay. The settings on record: read-out: GI. In kind it is functional. The method in brief: (§2)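 NCI one-dose screen across roughly 60 human tumour cell lines. Cells were preincubated 24–48 h, then treated with a single 10−5 M concentration for 48 h. Growth was read with the SRB protein-binding dye and reported as percent growth versus untreated controls. Negative values indicate cell kill.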

Data set [5] can be described thus: Growth inhibition of human […] cells at 10 uM after 48 hrs by SRB assay. Format: functional. Particulars: read-out: GI. Summed up: as §2
Data set [6] is described as follows: Growth inhibition of human UO31 cells at 10 uM after 48 hrs by SRB assay; values are per cent of control. The settings on record: UO-31, 48 h.
The test system of a further data set is M14. As to the kind of experiment: Growth inhibition of human M14 cells after 48 hrs by SRB assay. The settings on record: M14, 48 h. In kind it is functional. The method in brief: as §1
Data set [7] has as its system CCRF-CEM. In words: Growth inhibition of human CCRF-CEM cells after 48 hrs by SRB assay. Format: functional. Summed up:
as §1

The test system of a further data set is SF-268. As to the kind of experiment: Anticancer activity against human SF268 cells assessed as cell growth at 100 uM after 48 hrs by SRB assay. In kind it is functional. Particulars: SF-268, 48 h, read-out: Activity. Summed up:
(§3)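 NCI one-dose primary screen on a three-line panel (breast MCF7, lung NCI-H460, CNS SF-268). Cells were inoculated and preincubated 24–48 h, then exposed to a single concentration of 10−4 M for 48 h. The endpoint was sulforhodamine B protein staining, and results are expressed as percent growth relative to untreated control cells. Negative values denote cytotoxicity.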

For data set [8], the system named is NCI-H460. As to the kind of experiment: Anticancer activity against human NCI-H460 cells assessed as cell growth at 100 uM after 48 hrs by SRB assay. Format: functional. The settings on record: NCI-H460, 48 h, read-out: Activity. The method in brief: as §3
In the next data set the test system is MCF7. In words: Anticancer activity against human MCF7 cells assessed as cell growth at 100 uM after 48 hrs by SRB assay. Format: functional. The settings on record: MCF7, 48 h, read-out: Activity. Summed up:
as §3

The subject of data set [9] is NCI-H460. In words: Growth inhibition of human NCI-H460 cells after 48 hrs by SRB assay. Particulars: NCI-H460, 48 h. In kind it is functional. The method in brief: as §1
In the next data set the test system is PC-3. In words: Growth inhibition of human PC3 cells after 48 hrs by SRB assay. Format: functional. The settings on record: PC-3, 48 h. The method in brief: as §1
A further data set has as its system LOX IMVI. In words: Growth inhibition of human LOXIMVI cells after 48 hrs by SRB assay. Format: functional. The method in brief: as §1
For a further data set, the system named is NCI/ADR-RES. In words: Growth inhibition of human NCI/ADR-RES cells after 48 hrs by SRB assay. In kind it is functional. The method in brief: as §1
The next data set has as its system HOP-62. In words: Growth inhibition of human HOP62 cells after 48 hrs by SRB assay. In kind it is functional. Particulars: HOP-62, 48 h. The method in brief:
as §1

The subject of another data set is KM12. In words: Growth inhibition of human KM12 cells after 48 hrs by SRB assay. Format: functional. Particulars: KM12, 48 h. The method in brief: as §1
The test system of the next data set is HCT-116. As to the kind of experiment: Growth inhibition of human HCT116 cells after 48 hrs by SRB assay. Format: functional. The settings on record: HCT-116, 48 h. Summed up:
as §1

Data set [10] can be described thus: Acute toxicity in ip dosed white mouse. Format: organism-based. The settings on record: in vivo. The method in brief: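 White male mice, 23-25 g, dosed intraperitoneally with compound dissolved in 0.9% NaCl saline plus 1-2 drops Polysorbate 80 (Tween-80). Solutions prepared immediately before use. Doses ranged 100-1000 mg/kg, testing 4 or 5 doses with 6 animals per dose. LD50 derived by the Litchfield-Wilcoxon method.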

In another data set the test system is U-251. In words: Growth inhibition of human U251 cells after 48 hrs by SRB assay. In kind it is functional. The settings on record: U-251, 48 h. The method in brief:
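NCI ~60-cell-line five-dose screen. Cells were preincubated 24-48 h, then given compound at 10-fold dilutions from 10^-4 to 10^-8 M with 48 h continuous exposure. SRB protein stain was read by absorbance at time zero, in untreated control and with drug. GI50 was derived from [(Ti-Tz)/(C-Tz)]x100=50, TGI from Ti=Tz, and LC50 from [(Ti-Tz)/Tz]x100=-50.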

In data set [11] the test system is Trypanosoma brucei brucei. In words: Antitrypanosomal activity against bloodstream form of Trypanosoma brucei brucei strain 90-13 assessed as inhibition of parasite growth at 1 ug/ml after 72 hrs by resazurin reduction test. The settings on record: strain 90-13, 72 h. Format: functional. The method in brief: (§4)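 Trypanosoma brucei brucei 90-13 bloodstream forms, grown in HMI9 with 10% FCS at 37 °C under 5% CO2. Log-phase parasites were seeded at 10^5 cells/mL with or without inhibitor, with stocks prepared in DMSO. After 72 h, resazurin was added and fluorescence was read at 530/590 nm after a further 4 h. Percent growth inhibition was calculated versus drug-free parasites, with DMSO as control.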

The subject of another data set is BT-549. In words: Growth inhibition of human BT549 cells after 48 hrs by SRB assay. In kind it is functional. The settings on record: BT-549, 48 h. The method in brief:
as §1

Data set [12] is described as follows: Growth inhibition of human […] cells after 48 hrs by SRB assay. Format: functional. The method in brief: as §1
The next data set concerns NCI-H23. As to the kind of experiment: Growth inhibition of human NCI-H23 cells after 48 hrs by SRB assay. In kind it is functional. The settings on record: NCI-H23, 48 h. The method in brief:
as §1

The next data set has as its system MDA-MB-231. In words: Growth inhibition of human MDA-MB-231/ATCC cells after 48 hrs by SRB assay. The settings on record: MDA-MB-231, 48 h. In kind it is functional. The method in brief: as §1
Data set [13] is described as follows: Growth inhibition of human 786-O cells after 48 hrs by SRB assay. In kind it is functional. The settings on record: 786-0, 48 h. Summed up:
as §1

Data set [14] deals with Trypanosoma brucei brucei. In words: Antitrypanosomal activity against bloodstream form of Trypanosoma brucei brucei strain 90-13 assessed as inhibition of parasite growth at 10 ug/ml after 72 hrs by resazurin reduction test. Format: functional. The settings on record: strain 90-13, 72 h. The method in brief: as §4
The subject of another data set is MOLT-4. In words: Growth inhibition of human MOLT4 cells after 48 hrs by SRB assay. In kind it is functional. Particulars: MOLT-4, 48 h. The method in brief: as §1

As for `COc1ccc2cc(C(=O)OC(C)C)sc(=O)c2c1OC`, the concentration for 50% growth inhibition (GI50) is 20 µM in [1], 28.8 µM in [2] and 23.4 µM in data set [3]. Further, the TGI was 45.7 µM in [1] (read-out: pTGI (converted)), 85.1 µM in [2] and 53.7 µM in data set [3] (read-out: pTGI (converted)).

Turning to `O=C(Nc1ccc(O)cc1)c1cc2ccccc2c(=O)s1`, the values for the inhibition of growth at 10 µM (in the data set with CCRF-CEM [4]; in data set [5]) were -28% and -11%, respectively. The growth percent at 10 µM in [6] was -62.1%.

For `COc1ccc2cc(C(=O)Nc3cccc(C(F)(F)F)c3)sc(=O)c2c1OC`, the GI50 in the data set with M14 is 7.76 µM; with CCRF-CEM [7], 12 µM; in the data set with NCI-H460 [9], 5.37 µM; with PC-3, 4.68 µM; with LOX IMVI, 6.92 µM; in [2], 3.02 µM. In addition, the concentration for 50% growth inhibition (GI50) with NCI/ADR-RES is 8.43 µM; in the data set on HOP-62 it was 5.37 µM; in the data set on KM12 it was 9.55 µM; with HCT-116, 3.39 µM; with U-251, 3.16 µM; in the data set with BT-549 it was 2.45 µM. Further, the concentration for 50% growth inhibition (GI50) in data set [12] is 2.04 µM; with NCI-H23, 6.46 µM; in the data set on MDA-MB-231 it was 2.09 µM; in data set [13], 3.39 µM; in the data set on MOLT-4, 5.62 µM. The TGI was 20 µM in the data set on M14 (read-out: pTGI (converted)); 91.2 µM in the data set on CCRF-CEM [7] (read-out: pTGI (converted)); over 100 µM with NCI-H460 [9] (read-out: pTGI); 19.5 µM in the data set on PC-3 (read-out: pTGI (converted)); 21.9 µM in the data set with LOX IMVI (read-out: pTGI (converted)); 10 µM in [2]. In addition, the TGI was 21.9 µM in the data set with NCI/ADR-RES (read-out: pTGI (converted)); 16.2 µM with HOP-62 (read-out: pTGI (converted)); over 100 µM in the data set with KM12 (read-out: pTGI); 14.5 µM in the data set with HCT-116 (read-out: pTGI (converted)); 11 µM in the data set with U-251 (read-out: pTGI (converted)); 7.08 µM in the data set with BT-549 (read-out: pTGI (converted)). Also, the TGI in [12] (read-out: pTGI (converted)) is 5.75 µM; with NCI-H23 (read-out: pTGI (converted)) it was 18.6 µM; in the data set on MDA-MB-231 (read-out: pTGI (converted)) it was 5.37 µM; in [13] (read-out: pTGI (converted)) it was 12.3 µM; in the data set on MOLT-4 (read-out: pTGI (converted)), 25.7 µM. In addition, the growth at 100 µM in the data set with SF-268 was 49%; in the data set with NCI-H460 [8], 4%; in the data set on MCF7 it was 45%. The 50% lethal dose (LD50) in [10] was found to be 750 mg/kg. Also, in data set [11], the inhibition at 1 µg/mL was -9.98%. In addition, in data set [14], the inhibition at 10 µg/mL came to 5.46%.
